Results taken from ChEMBL document CHEMBL3232750, “Synthesis, structure-activity relationships, and in vitro antibacterial and antifungal activity evaluations of novel pyrazole carboxylic and dicarboxylic acid derivatives” (2014).
Converted amounts (≈) assume the structure as drawn. The source made the active and inactive calls. The calls are words filed in the database; no cut-off is given here.

What was measured:
[1] = tested on: Staphylococcus aureus; assay: Antibacterial activity against methicillin-resistant Staphylococcus aureus at 37 degC after 24 hrs by agar well diffusion assay; assay type: functional
Summary of the method: (§1)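 Bacteria kept on Nutrient Agar slants at 4 °C and subcultured before use. Suspensions of 10^8 CFU/mL were swabbed onto Nutrient Agar and the plates dried 40 min at 35 °C. Compounds were dissolved in DMSO starting at 2.5 mg/ml, serially diluted two-fold, and loaded into 6 mm wells. Plates were pre-incubated 2 h at 25 °C, then 24 h at 37 °C. Inhibition zones were read and the MIC taken as the lowest inhibiting concentration. Duplicates were run.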

[2] = tested on: Staphylococcus aureus; assay: Antibacterial activity against Staphylococcus aureus at 30 ug/disc at 37 degC after 24 hrs by agar well diffusion assay; assay type: functional; settings: read-out: DIZ
Summary of the method: (§2)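 Positive-control antibiotic disc on Nutrient Agar swabbed with 10^8 CFU/mL bacteria. Plates pre-incubated 2 h at 25 °C, then 24 h at 37 °C. Inhibition zone diameter measured in mm. Duplicate.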

[3] = tested on: Escherichia coli; assay: Antibacterial activity against Escherichia coli at 30 ug/disc at 37 degC after 24 hrs by agar well diffusion assay; assay type: functional; settings: read-out: DIZ; summary of the method: as §2
[4] = tested on: Nakaseomyces glabratus; assay: Antifungal activity against Candida glabrata at 100 U/disc at 25 degC after 48 hrs by agar well diffusion assay; assay type: functional, organism-based
Summary of the method: (§3)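 Yeasts kept on Sabouraud Dextrose Agar slants at 4 °C and subcultured before use. Suspensions of 10^7 CFU/mL were swabbed onto Sabouraud Dextrose Agar and the plates dried 40 min at 35 °C. The nystatin positive-control disc carried 100 U. Plates were pre-incubated 2 h at 25 °C, then incubated 48 h at 25 °C. The growth-inhibition zone diameter was measured in mm, in duplicate.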

[5] = tested on: Candida parapsilosis; assay: Antifungal activity against Candida parapsilosis at 100 U/disc at 25 degC after 48 hrs by agar well diffusion assay; assay type: functional, organism-based; summary of the method: as §3
[6] = tested on: Candida tropicalis; assay: Antifungal activity against Candida tropicalis at 100 U/disc at 25 degC after 48 hrs by agar well diffusion assay; assay type: functional, organism-based; summary of the method: as §3
[7] = tested on: Nakaseomyces glabratus; assay: Antifungal activity against Candida glabrata at 25 degC after 48 hrs by agar well diffusion assay; assay type: functional
Summary of the method: (§4)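 Yeast suspensions of 10^7 CFU/mL were swabbed onto Sabouraud Dextrose Agar and dried about 40 min at 35 °C. Compounds were dissolved in DMSO (2.5 mg/ml initial) and diluted two-fold in DMSO, then loaded into 6 mm wells. Plates: 2 h pre-incubation at 25 °C, then 48 h at 25 °C. MIC read as the lowest concentration inhibiting growth around the well, in duplicate. The C. albicans clinical isolate came from a hospitalized patient at Eskisehir Osmangazi University hospital; the standard strain came from a culture collection.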

[8] = tested on: Escherichia coli; assay: Antibacterial activity against Escherichia coli at 37 degC after 24 hrs by agar well diffusion assay; assay type: functional, organism-based
Summary of the method: (§5)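 Compounds dissolved in DMSO at 2.5 mg/ml initial concentration, then serially diluted two-fold in DMSO. Nutrient Agar plates were swabbed with 10^8 CFU/mL bacteria and dried about 40 min at 35 °C. Solution was placed in 6 mm wells, then 2 h pre-incubation at 25 °C and 24 h at 37 °C. MIC is the lowest concentration giving a growth-inhibition zone around the well. Duplicate.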

[9] = tested on: Pseudomonas aeruginosa; assay: Antibacterial activity against Pseudomonas aeruginosa at 37 degC after 24 hrs by agar well diffusion assay; assay type: functional, organism-based; summary of the method: as §5
[10] = tested on: Candida albicans; assay: Antifungal activity against Candida albicans ESOGU at 25 degC after 48 hrs by agar well diffusion assay; assay type: functional; summary of the method: as §4
[11] = tested on: Candida albicans; assay: Antifungal activity against Candida albicans at 25 degC after 48 hrs by agar well diffusion assay; assay type: functional; summary of the method: as §4
[12] = tested on: Candida tropicalis; assay: Antifungal activity against Candida tropicalis at 25 degC after 48 hrs by agar well diffusion assay; assay type: functional; summary of the method: as §4
[13] = tested on: Candida parapsilosis; assay: Antifungal activity against Candida parapsilosis at 25 degC after 48 hrs by agar well diffusion assay; assay type: functional; summary of the method: as §4
[14] = tested on: Staphylococcus aureus; assay: Antibacterial activity against Staphylococcus aureus at 37 degC after 24 hrs by agar well diffusion assay; assay type: functional; summary of the method: as §5
[15] = tested on: Enterococcus; assay: Antibacterial activity against vancomycin-resistant Enterococcus species at 37 degC after 24 hrs by agar well diffusion assay; assay type: functional, organism-based; summary of the method: as §1

| Molecule | Activity [1] | zone of inhibition at 30 µg/disc [2] [mm] | zone of inhibition at 30 µg/disc [3] [mm] | inhibition zone (IZ) [4] [mm] | inhibition zone (IZ) [5] [mm] | inhibition zone (IZ) [6] [mm] | Activity [7] | Activity [8] | Activity [9] | Activity [10] | MIC [11] [mg/L] | Activity [12] | Activity [13] | Activity [14] | Activity [15] |
| --- | --- | --- | --- | --- | --- | --- | --- | --- | --- | --- | --- | --- | --- | --- | --- |
| CO/N=C(\C(=O)N[C@@H]1C(=O)N2C(C(=O)O)=C(COC(C)=O)CS[C@H]12)c1csc(N)n1 [CEFOTAXIME] | inactive | 35 | 45 | – | – | – | – | – | – | – | – | – | – | – | – |
| NYSTATIN | – | – | – | 24 | 19 | 19 | – | – | – | – | – | – | – | – | – |
| O=C(Nc1cccc(C(F)(F)F)c1)c1nn(-c2cccc([N+](=O)[O-])c2)c(-c2ccccc2)c1C(=O)Nc1cccc(C(F)(F)F)c1 | inactive | – | – | – | – | – | inactive | inactive | inactive | inactive | 50 (≈ 78.2 µM) | inactive | inactive | inactive | inactive |
